Source: PubChem (several laboratories)
Compounds with a hit are over-represented: about 1.7% of the library has one in this group of screens.
PolyA inhibitor – yeast polyadenylation inhibition; activity score, % at 12 µM; AID 1875; S. cerevisiae SKY197-pL101 polyadenylation reporter, beta-gal luminescence; efflux-impaired pdr1/pdr3 knockout yeast; score 100 = 6 SD above DMSO; hit rate 0.02% among 300,000;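 active means lowest replicate activity score at least 50, where 100 means six control SD above control mean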;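 further: yeast exposed to compound for 9 h at 30 °C; higher score means more reporter readthrough which indicates perturbed polyadenylation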
VIM-2 inh – blocks Pseudomonas aeruginosa VIM-2 metallo-beta-lactamase; purified VIM-2, nitrocefin hydrolysis, epi-absorbance fluorescence; inhibition, % at 5.6 µM; hit rate 0.89% among 290,000; AID 1527;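 active means inhibition above the mean of all tested compounds plus 3 SD, cutoff set per screening run, cut at about 7.5% in these data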;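 further: red hydrolysis product quenches plate fluorescence so inhibitors raise well fluorescence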
Neddylation inh – cullin neddylation inhibition; P61081+Q13564; TR-FRET cullin neddylation, biochemical; hit rate 0.58% among 360,000; calls only at 25 µM; in the data active means inhibition above about 36%
procasp3 activ – procaspase-3 (human) activation | AID 463141 | hit rate 0.11% among 330,000 | recombinant procaspase-3 D3A, Ac-DEVD-pNA absorbance 405 nm | P42574 | activation, % at 8.5 µM;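 active means activation above the mean of all tested compounds plus 3 SD, cut at about 21% in these data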
Target sequence (P42574 whole entry D9A/D28A/D175A): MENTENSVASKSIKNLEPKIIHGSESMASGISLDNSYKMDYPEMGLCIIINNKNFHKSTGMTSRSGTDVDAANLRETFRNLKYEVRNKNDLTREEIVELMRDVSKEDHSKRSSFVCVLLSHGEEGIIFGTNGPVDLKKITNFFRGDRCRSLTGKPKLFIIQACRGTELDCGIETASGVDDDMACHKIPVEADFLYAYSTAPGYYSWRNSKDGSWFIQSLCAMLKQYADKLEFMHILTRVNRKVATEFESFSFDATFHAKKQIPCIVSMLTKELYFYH
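Test system: Procaspase-3 D3A mutant, all three cleavage aspartates alanine | Dosing: Single dose, 8.5 µM nominal compound, 0.8% DMSO | Schedule: 1 h preincubation, 2 h reaction | Technique: 405 nm absorbance of p-nitroaniline, reads at 0 and 120 min | Repeats: One well per compound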
IMP-1 inhibitor – inhibitors of Pseudomonas aeruginosa IMP-1 metallo-beta-lactamase | purified IMP-1, nitrocefin hydrolysis, epi-absorbance fluorescence | inhibition, % at 5.6 µM | hit rate 0.45% among 290,000 | AID 1556;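 active means inhibition above the mean plus 3 SD of all compounds in the same screening run, cut at about 4.5% in these data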
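Test system: recombinant IMP-1 enzyme, purified / Medium: HEPES buffer pH 7.1 with ZnSO4 and Brij 35 / Doses: single dose, 5.6 µM / Times: 25 °C, 15 min preincubation, 25 min reaction / Detection: Epi-absorbance via hydrolysed-nitrocefin quenching of white-plate fluorescence, 480/530 nm, EDTA stop / Evaluation: percent inhibition from optical density relative to buffer-blank wells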
procasp7 counter – activates human procaspase-7, counter-screen for procaspase-3 activators | activation, % at 8.5 µM | AID 463210 | hit rate 0.093% among 330,000 | recombinant procaspase-7, Ac-DEVD-pNA absorbance 405 nm; D23A/D198A/D206A triple mutant, cannot self-cleave; scale: DMSO 0, 5 µM enzyme 100;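 active means percent activation above the screen-wide mean plus 3 SD, cut at about 25% in these data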
Target sequence (P55210 whole entry D23A/D198A/D206A): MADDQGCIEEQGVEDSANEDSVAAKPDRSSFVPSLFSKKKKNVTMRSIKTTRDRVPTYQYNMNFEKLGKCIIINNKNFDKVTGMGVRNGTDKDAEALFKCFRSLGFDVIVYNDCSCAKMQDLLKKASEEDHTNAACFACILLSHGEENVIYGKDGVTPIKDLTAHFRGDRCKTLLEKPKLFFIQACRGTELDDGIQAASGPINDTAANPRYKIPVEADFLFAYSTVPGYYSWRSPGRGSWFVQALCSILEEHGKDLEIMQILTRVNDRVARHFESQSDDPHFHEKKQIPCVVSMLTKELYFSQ
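System: Uncleavable procaspase-7 mutant enzyme; Amount: 2 µM procaspase-7 mutant as dispensed; Schedule: 1 h compound preincubation, 2 h substrate cleavage, 25 °C; Measured by: 405 nm absorbance of p-nitroaniline; Evaluation: percent activation from buffer-corrected 0–120 min absorbance change; Control set: low DMSO alone, high DMSO plus 5 µM PC-7.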
Large screens that a line does not name were inactive.

CNC(C)C#Cc1ccc2oc3cccc(OC)c3c(=O)c2c1 (stereo unspecified)	VIM-2 inh 8.3 (not shown: Neddylation inh)
COc1ccc(N2CCCC2)c(NC(=O)c2ccc([N+](=O)[O-])o2)c1	none
CC(C)CC(=O)OC(C)(C)[C@@H]1Cc2c(ccc3ccc(=O)oc23)O1	none (not shown: PolyA inhibitor, VIM-2 inh, Neddylation inh, IMP-1 inhibitor)
COc1cccc(Nc2nc3ccccc3n3nnnc23)c1	Neddylation inh active
Cc1cc2n(c(=O)c1C#N)CCCN2c1cccc(Cl)c1	VIM-2 inh 10.3 (not shown: Neddylation inh)
COc1ccc(NS(=O)(=O)c2ccc(NC(=O)c3cnn4c(C(F)F)cc(-c5ccc(C)cc5)nc34)cc2)cc1	none (no result: PolyA inhibitor, Neddylation inh, procasp3 activ, procasp7 counter)
O=C1CCCN1CCCNc1ncnc2c1[nH]c1ccc(Cl)cc12	none
COC(=O)c1nc(N)sc1-c1ccccc1	Neddylation inh active (not shown: PolyA inhibitor)
CCOC(=O)c1cnc(-n2nc(C)cc2C)nc1N(C)C	none
O=C1Nc2ccccc2N(C(=O)c2ccc(-c3ccccc3)cc2)C1c1nc2ccccc2[nH]1 (stereo unspecified)	none (no result: PolyA inhibitor, VIM-2 inh, procasp3 activ, IMP-1 inhibitor, procasp7 counter)
COc1cccc(C(=O)N2CCN(Cc3ccccc3Br)CC2)c1	IMP-1 inhibitor 7.4
COc1ccc(C(=O)NC[C@H]2O[C@@H](n3cnc4c(N)ncnc43)[C@H](O)[C@@H]2O)cc1OC	none (no result: PolyA inhibitor, VIM-2 inh, procasp3 activ, IMP-1 inhibitor, procasp7 counter)
COCC(N)(c1ccccc1)c1nc2ccccc2n1C (stereo unspecified)	VIM-2 inh 9.0
CCOC(=O)C1=C(C)NC(C)=C(C(=O)OCC)C1C(=O)OCC(=O)NC	none (no result: PolyA inhibitor)
COc1ccccc1/C=C/C=c1\sc2nc(=O)c(Cc3ccccc3)nn2c1=O	IMP-1 inhibitor 7.9
Cc1nc2c(c(=O)c3ccccc3n2C)c(=O)n1-c1ccc(F)cc1	VIM-2 inh 8.0
CCC(=O)c1ccccc1OCCCCn1cncn1	IMP-1 inhibitor 8.4
NC(=O)CCn1c(C(=O)c2cc(Cl)c(N)c(Cl)c2)c2ccccc2[n+]1[O-]	VIM-2 inh 7.8
COc1ccc(-c2cc(C(=O)Nc3cc(Cl)ccc3O)no2)cc1	PolyA inhibitor inconclusive, IMP-1 inhibitor 25
O=C(Oc1cc(Cl)ccc1Cl)C1=CC=CN2CCS(=O)(=O)N=C12	none (no result: PolyA inhibitor, VIM-2 inh, IMP-1 inhibitor)
S=c1[nH]nc(-c2c[nH]c3ccccc23)o1	none (not shown: Neddylation inh)
CCCCN(CC)CCCNC(=O)c1cc2c(=O)[nH]c3ccccc3c2s1	VIM-2 inh 11.3 (not shown: Neddylation inh)
Cc1ccsc1C(=O)Nc1cccc(-n2cnnn2)c1	none
Cc1ccc(/C=C2\Oc3c(ccc(O)c3CN3CCN(C)CC3)C2=O)cc1	VIM-2 inh 9.5
CCN1CCN(C(=O)c2cc3c(=O)n4ccccc4nc3s2)CC1	VIM-2 inh 12 (not shown: Neddylation inh)
CC(=O)c1ccc(N2CCN(c3ccc4cc(S(=O)(=O)N5CCC(C)CC5)ccc4n3)CC2)cc1	IMP-1 inhibitor 12
O=C(Nc1c(F)cc(F)cc1Br)c1cc(S(=O)(=O)N2CCN(c3ccccn3)CC2)ccc1F	none
O=C(CCN1C(=O)/C(=C/c2ccccc2Cl)SC1=S)NN1CCOCC1	IMP-1 inhibitor 4.5
C/C(=N\NC(=O)CSc1nc(C)[nH]c1[N+](=O)[O-])c1ccc(F)cc1	none
COc1cc(NC(=O)CSc2nc3ncnc(N)c3[nH]2)c(C(=O)O)cc1OC	none
Cc1cc(-c2n[nH]c(=S)n2-c2ccccc2C)cs1	VIM-2 inh 11
Cc1cc(N2CCN(C3CCCCC3)CC2)nc2cccc(O)c12	none
Cc1cccc(C(=O)NNC(=O)c2cccc(C)c2)c1	none
Cc1c(OC(C)C(=O)NCCCN2CCOCC2)ccc2c3c(c(=O)oc12)CCCC3 (stereo unspecified)	VIM-2 inh 11
COc1cccc(Nc2ccc(C(=O)O)cc2N)c1	Neddylation inh active
COc1ccc(-c2cc(C(=O)O)c3c(C)nn(-c4ccccn4)c3n2)cc1	none (no result: Neddylation inh)
COC(=O)c1ccccc1NC(=O)/C=C/C(=O)O	none
O=C(CCCn1c(=O)c2cccn2c2cccnc21)NCc1cccc(Br)c1	IMP-1 inhibitor 7.2
CCc1nnc(NC(=O)c2ccc(-c3ccccc3Cl)o2)s1	Neddylation inh active
COCCNC(=O)c1c(C)cc(C)cc1C	none
Cn1nnnc1Sc1ccc([N+](=O)[O-])cc1Cl	none
CCOC(CNC(=O)c1cc2c(=O)n(CC)c3ccccc3c2s1)OCC	none (not shown: Neddylation inh)
CCCC(C(=O)NCC1CCCO1)N(Cc1ccco1)C(=O)CNS(=O)(=O)c1ccccc1 (stereo unspecified)	none (no result: Neddylation inh)
Cc1cccc(N(C(=O)c2snc(C(N)=O)c2N)C(C(=O)NCC2CCCO2)c2ccc3ncccc3c2)c1 (stereo unspecified)	Neddylation inh active
Nc1nnnn1/N=C/c1ccc(O)cc1	none
Cc1c(C)n(CCc2ccccc2)c2ncnc(NN)c12	VIM-2 inh 7.8
Cc1cc(=O)oc2cc(NC(=O)c3cccc(F)c3)ccc12	none
Cc1ccc(CNC(=O)c2cccnc2Sc2cccc(Cl)c2)cc1	none
Cc1ccc(CCNC(=O)C2CCN(S(=O)(=O)c3cccc4nsnc34)CC2)cc1	IMP-1 inhibitor 4.9
Cc1ccc(Cn2c(=N)c(C(=O)NC3CCCCC3)cc3c(=O)n4ccccc4nc32)cc1	none (not shown: Neddylation inh)
O=C(C1CC(c2ccccc2O)=NO1)N1CCc2ccccc2C1 (stereo unspecified)	none
O=C(CCSCCC(=O)NCc1cccs1)NCc1cccs1	none
COc1ccc(C(=O)NC(=S)Nc2ccc(CN3CCOCC3)cc2)cc1OC	none
COc1ccc(N2CC(C(=O)N3CCC4(CC3)CC(=O)c3ccccc3O4)CC2=O)cc1 (stereo unspecified)	none (no result: VIM-2 inh, IMP-1 inhibitor)
CCOC(=O)c1c(C)oc2c(F)c(F)c(F)c(F)c2c1=O	IMP-1 inhibitor 8.8
CC(C)Cc1nnc(NC(=O)CCS(=O)(=O)c2ccc(Cl)cc2)s1	VIM-2 inh 8.7
O=C(NC1CCCC1)c1cc2c(=O)n3ccccc3nc2s1	none (not shown: PolyA inhibitor, VIM-2 inh, Neddylation inh, IMP-1 inhibitor)
CC(Oc1ccc2c3c(c(=O)oc2c1)CCCC3)C(=O)NCc1ccccn1 (stereo unspecified)	VIM-2 inh 8.5 (not shown: Neddylation inh)
CC(=O)Oc1ccc(C#C/C=C2\c3ccccc3C(=O)N2c2ccccc2)cc1	none (no result: PolyA inhibitor, VIM-2 inh, IMP-1 inhibitor)
c1nc(SSc2ncnc3nc[nH]c23)c2[nH]cnc2n1	none (no result: PolyA inhibitor, VIM-2 inh, procasp3 activ, IMP-1 inhibitor, procasp7 counter)
O=C(NCC1CCCO1)c1cc2ccccc2cc1O (stereo unspecified)	none (no result: VIM-2 inh, IMP-1 inhibitor)
